Twelve compounds from ChEMBL document CHEMBL1122439 (J Med Chem, 1983) can be followed below.

Data set [1] deals with Canis familiaris. In words: % Inhibition of acid output in dogs at a dose of 3.0 mg/kg administered intravenously. Format: functional. The note with it: Canis lupus familiaris, route intravenous. In short, it runs like this:
(§1)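 Dogs with chronic gastric fistula; gastric acid secretion evoked by maximal stimulating histamine dose (64 μg/kg, sc). Test agent given intravenously, or intragastrically via fistula for peroral dosing; percent inhibition of acid output recorded at the stated single dose.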

For a further data set, the target named is Histamine H2 receptor (Cavia porcellus, UniProt P47747). In words: Evaluated in vitro for Histamine H2 receptor inhibition using the dimaprit stimulated chronotropic response of the guinea pig atrium. In kind it is tissue-based, Cardiac atrium. The essentials: (§2)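 Isolated guinea pig atria; chronotropic response to rising concentrations of H2 agonist dimaprit (10⁻⁷–10⁻⁴ M) in presence of test agent; three to four atria per test concentration; -log K_I = log(ED50 dose ratio − 1) − log(drug dose).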
Chain of Histamine H2 receptor (P47747 whole entry): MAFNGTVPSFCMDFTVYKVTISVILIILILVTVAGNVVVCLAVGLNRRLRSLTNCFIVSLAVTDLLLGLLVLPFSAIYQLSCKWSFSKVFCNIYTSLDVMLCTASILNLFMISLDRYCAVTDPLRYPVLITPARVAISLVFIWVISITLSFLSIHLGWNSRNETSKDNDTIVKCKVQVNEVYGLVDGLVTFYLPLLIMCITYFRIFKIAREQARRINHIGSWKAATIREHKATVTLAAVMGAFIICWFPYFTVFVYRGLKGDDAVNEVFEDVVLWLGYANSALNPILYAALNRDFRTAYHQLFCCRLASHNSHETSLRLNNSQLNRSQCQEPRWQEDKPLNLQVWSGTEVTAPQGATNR

The nature of data set [2]: pKa of urea component measured as proton lost reference pKa for the 3,4 diaminothiadiazole 1-oxide is ~11 in water. Format: physicochemical. The note with it: buffer. The essentials:
(§3)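 Potentiometric titration in water with glass electrodes; heterocycle pKa taken as proton gained, urea-component pKa as proton lost; method upper limit pKa 11.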

Data set [3] in a line: pKa of heterocyclic component measured as proton gained. Format: physicochemical. In short, it runs like this: as §3
For data set [4], the target named is Histamine H2 receptor (Cavia porcellus) (UniProt P47747). In words: Evaluated in vitro for Histamine H2 receptor inhibition using the dimaprit stimulated chronotropic response of the guinea pig atrium; inact means inactive at 8 x 10 -8 M. Conditions: Cardiac atrium, in the assay text read “8 x 10 -5 M” for “8 x 10 -8 M”. Format: tissue-based. In short, it runs like this: as §2
Chain of Histamine H2 receptor (Cavia porcellus) (P47747 whole entry): as above

The subject of data set [5] is Canis familiaris. In words: % Inhibition of acid output in dogs at a dose of 5.0 mg/kg administered intravenously. In kind it is functional. Conditions: Canis lupus familiaris, route intravenous. In short, it runs like this: as §1
For data set [6], the system named is Canis familiaris. In words: % Inhibition of acid output in dogs at a dose of 10 mg/kg administered perorally. In kind it is functional. Conditions: Canis lupus familiaris, route oral. The essentials:
as §1

Data set [7] concerns Canis familiaris. In words: % Inhibition of acid output in dogs at a dose of 0.03 mg/kg administered intravenously. In kind it is functional. Conditions: Canis lupus familiaris, route intravenous. The essentials:
as §1

Data set [8] deals with Canis familiaris. Put plainly: % Inhibition of acid output in dogs at a dose of 20 mg/kg administered perorally. Format: functional. The note with it: Canis lupus familiaris, route oral. In short, it runs like this: as §1
For data set [9], the system named is Canis familiaris. Put plainly: Effective dose administarted intravenously required for 50 % inhibition of acid output in dogs; value may range from 0.01-0.08. In kind it is functional. The note with it: Canis lupus familiaris, iv.
Data set [10] concerns Canis familiaris. Put plainly: Effective dose administarted perorally required for 50 % inhibition of acid output in dogs; value may range from 0.7-10.9. Format: functional. The note with it: Canis lupus familiaris, po.
The subject of data set [11] is Canis familiaris. Put plainly: Effective dose administarted intravenously required for 50 % inhibition of acid output in dogs; Value may range from 0.01-0.03. Format: functional. The note with it: Canis lupus familiaris, iv.
Data set [12] has as its system Canis familiaris. In words: Effective dose administarted perorally required for 50 % inhibition of acid output in dogs. Format: functional. The note with it: Canis lupus familiaris, po.
Data set [13] deals with Canis familiaris. In words: Effective dose administarted intravenously required for 50 % inhibition of acid output in dogs; value may range from 0.01-0.02. Format: functional. Conditions: Canis lupus familiaris, iv.
Data set [14] relates to Canis familiaris. In words: Effective dose administarted intravenously required for 50 % inhibition of acid output in dogs; value may range from 0.15-0.18. In kind it is functional. The note with it: Canis lupus familiaris, iv.

Calls of active or inactive are those of the source. No cut-off for these calls is given here.

`CN/C(=C\[N+](=O)[O-])Nc1ccc(-c2csc(N=C(N)N)n2)cc1` yielded an inhibition in vivo at 3 mg/kg in the data set with Canis familiaris [1] of 55%. Further, on Histamine H2 receptor, the Ki is 31600 nM. Moreover, the pKa came to 9.7 in [2] and 6.2 in data set [3].
With `C/N=C(\NC#N)Nc1ccccc1-c1[nH]cnc1C`, in data set [4], the “-Log Ki” value is “inactive”. This compound also gave an inhibition in vivo at 5 mg/kg in the data set with Canis familiaris [5] of 4%.
For the compound `C/N=C(\NC#N)Nc1ccc(-c2[nH]cnc2C)cc1`, in data set [4], the “-Log Ki” value was “inactive”. Moreover, in the data set on Canis familiaris [5], the inhibition in vivo at 5 mg/kg turned out to be 0%.
With `CN/C(=C/[N+](=O)[O-])Nc1cccc(-c2csc(N=C(N)N)n2)c1`, 10 mg/kg produced 70% inhibition in vivo with Canis familiaris [6]. Further, the Ki at Histamine H2 receptor was 200 nM. The pKa in data set [2] stood at 9.2; in [3] it was 6. Besides, the inhibition in vivo at 0.03 mg/kg with Canis familiaris [7] came to 59%.
With `CN/C(=C\[N+](=O)[O-])Nc1cccc(-c2[nH]cnc2C)c1`, at Histamine H2 receptor, the affinity corresponds to a Ki of 15800 nM. In the data set on Canis familiaris [5], this compound displayed an inhibition in vivo at 5 mg/kg of 28%. The compound also displayed an inhibition in vivo at 20 mg/kg in the data set on Canis familiaris [8] of 54%.
On to `N=C(N)Nc1nc(-c2cccc(Nc3n[s+]([O-])nc3N)c2)cs1` (configuration not stated), for which the 50% effect level with Canis familiaris [9] (ED50) was put at a dose of 0.02 mg/kg. Also, at 10 mg/kg the inhibition in vivo in the data set with Canis familiaris [6] was 31%. At Histamine H2 receptor, this compound showed a Ki of 316 nM. The figures for the pKa in data set [2] and in [3] were 8.9 and 6.2, respectively. The compound also registered an inhibition in vivo at 0.03 mg/kg in the data set on Canis familiaris [7] of 58%.
On to `CNC(=NC#N)Nc1cccc(-c2nc[nH]c2C)c1`, for which, at Histamine H2 receptor, affinity was put at a Ki of 39800 nM. In the data set with Canis familiaris [5], this compound returned an inhibition in vivo at 5 mg/kg of 48%.
For `C/N=C(\NC#N)Nc1cccc(-c2csc(N=C(N)N)n2)c1`, the ED50 with Canis familiaris [10] was found to be 2.81 mg/kg; with Canis familiaris [11], 0.02 mg/kg. Also, in the data set with Canis familiaris [6], testing at 10 mg/kg gave an inhibition in vivo of 73%. The compound further had an inhibition constant Ki on Histamine H2 receptor of 316 nM. In data set [3], this compound showed a pKa of 6.2. Further, the inhibition in vivo at 0.03 mg/kg in the data set with Canis familiaris [7] worked out at 79%.
Compound `CN/C(=N\CCSCc1nc[nH]c1C)NC#N` [CIMETIDINE] gave an ED50 in the data set with Canis familiaris [12] of 2.86 mg/kg. In data set [3], this compound returned a pKa of 6.4.
In the data set with Canis familiaris [6], `CNc1n[s+]([O-])nc1Nc1cccc(-c2csc(N=C(N)N)n2)c1` (configuration not stated) registered an inhibition in vivo at 10 mg/kg of 21%. This compound also gave an ED50 in the data set with Canis familiaris [13] of 0.017 mg/kg. On Histamine H2 receptor, this compound gave a Ki of 398 nM. In the data set on Canis familiaris [7], at 0.03 mg/kg the inhibition in vivo was 85%.
The compound `Cc1[nH]cnc1-c1cccc(Nc2n[s+]([O-])nc2N)c1` (configuration not stated) had an inhibition constant Ki on Histamine H2 receptor of 794 nM. Further, in the data set on Canis familiaris [5], the inhibition in vivo at 5 mg/kg amounted to 5%. Further, in the data set with Canis familiaris [8], the inhibition in vivo at 20 mg/kg stood at 1%.
As to `CNC(=NCCSCc1csc(N=C(N)N)n1)NC#N` [TIOTIDINE], the 50% effective dose (ED50) in the data set with Canis familiaris [12] worked out at 0.12 mg/kg; with Canis familiaris [14] it was 0.16 mg/kg. In addition, the pKa in data set [3] was found to be 7.1.
